From PMC11872064 (Drug Design, Development and Therapy, 2025) come the findings set out here.

For data set [1], the target named is T1, hOAT3 (Homo sapiens, UniProt Q8TCC7).
T1 sequence (Q8TCC7 1-542): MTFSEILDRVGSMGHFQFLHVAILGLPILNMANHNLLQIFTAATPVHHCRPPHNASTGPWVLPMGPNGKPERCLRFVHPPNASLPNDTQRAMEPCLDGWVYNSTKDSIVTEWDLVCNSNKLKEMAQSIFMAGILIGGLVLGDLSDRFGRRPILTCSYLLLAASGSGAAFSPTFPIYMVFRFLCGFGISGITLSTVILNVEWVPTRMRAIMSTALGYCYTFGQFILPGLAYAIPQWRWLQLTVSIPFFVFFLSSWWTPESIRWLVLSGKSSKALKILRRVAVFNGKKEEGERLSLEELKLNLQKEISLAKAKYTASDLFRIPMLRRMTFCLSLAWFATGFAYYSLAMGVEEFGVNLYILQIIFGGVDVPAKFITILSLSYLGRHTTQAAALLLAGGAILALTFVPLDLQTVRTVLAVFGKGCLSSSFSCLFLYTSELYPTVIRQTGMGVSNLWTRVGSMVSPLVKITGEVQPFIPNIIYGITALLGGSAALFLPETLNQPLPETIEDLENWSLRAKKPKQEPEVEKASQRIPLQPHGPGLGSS
As to the kind of experiment: hOAT3 expressing oocytes, [14C]UA uptake inhibition. Format: cell-based. As to conditions: inhibitor injected inside the oocyte.

Data set [2] has as its target T2, hNPT4 (Homo sapiens, UniProt O00476).
T2 sequence (O00476 1-498 isoform O00476-2): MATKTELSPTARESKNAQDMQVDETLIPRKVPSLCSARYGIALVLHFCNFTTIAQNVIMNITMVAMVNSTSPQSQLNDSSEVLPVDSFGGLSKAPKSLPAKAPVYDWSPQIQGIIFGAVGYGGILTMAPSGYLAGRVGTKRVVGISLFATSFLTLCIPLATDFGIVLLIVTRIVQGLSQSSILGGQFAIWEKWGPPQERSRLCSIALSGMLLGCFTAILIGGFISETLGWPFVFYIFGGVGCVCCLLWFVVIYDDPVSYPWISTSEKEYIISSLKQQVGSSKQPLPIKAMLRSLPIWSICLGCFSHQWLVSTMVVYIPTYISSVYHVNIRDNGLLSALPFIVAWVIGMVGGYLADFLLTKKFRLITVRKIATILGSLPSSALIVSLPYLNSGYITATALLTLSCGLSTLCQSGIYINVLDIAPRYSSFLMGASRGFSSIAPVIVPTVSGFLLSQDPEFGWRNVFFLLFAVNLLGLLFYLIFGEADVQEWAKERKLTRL
The experiment in a line: hNPT4 expressing oocytes, [14C]UA uptake inhibition. Format: cell-based. As to conditions: for [14C]UA uptake inhibition via hNPT4, inhibitor outside: inhibitor in uptake solution. Put shortly: (§1)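 Xenopus oocytes were injected with 25 ng cRNA for hNPT4 or hOAT10 and held 2–3 days at 18 ± 2 °C. [14C]uric acid uptake was measured at room temperature in ND96. Inhibitor was either added to the uptake solution (outside) or injected into the oocyte (46 nL, inside); injected oocytes were washed and then incubated 60 min with substrate. Uptake was stopped with ice-cold washes, oocytes were SDS-solubilised and counted by scintillation, and results are mean ± S.D.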

Data set [3] concerns the target T3, hURAT1 (Homo sapiens, UniProt Q96S37).
T3 sequence (Q96S37 1-553): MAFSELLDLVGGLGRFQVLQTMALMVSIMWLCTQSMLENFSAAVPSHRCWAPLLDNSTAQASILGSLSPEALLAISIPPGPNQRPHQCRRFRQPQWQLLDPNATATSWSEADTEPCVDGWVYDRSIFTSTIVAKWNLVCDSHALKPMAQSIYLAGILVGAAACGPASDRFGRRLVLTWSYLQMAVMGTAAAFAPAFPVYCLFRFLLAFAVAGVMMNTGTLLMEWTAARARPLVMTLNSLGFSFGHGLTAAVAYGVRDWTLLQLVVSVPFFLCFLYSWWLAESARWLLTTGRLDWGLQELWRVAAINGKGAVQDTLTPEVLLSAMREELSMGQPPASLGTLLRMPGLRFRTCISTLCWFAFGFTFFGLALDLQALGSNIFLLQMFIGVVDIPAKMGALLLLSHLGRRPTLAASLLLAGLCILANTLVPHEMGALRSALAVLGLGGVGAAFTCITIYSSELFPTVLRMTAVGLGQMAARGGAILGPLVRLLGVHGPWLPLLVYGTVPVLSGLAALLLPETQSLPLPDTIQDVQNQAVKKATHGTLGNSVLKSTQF
As to the kind of experiment: hURAT1 expressing oocytes, [14C]UA uptake inhibition. It counts as cell-based.

The target of data set [4] is hOAT10 (Homo sapiens, UniProt Q9Y226). As to the kind of experiment: hOAT10 expressing oocytes, [14C]UA uptake inhibition. It counts as cell-based. As to conditions: for [14C]UA uptake inhibition via hOAT10, inhibitor inside: inhibitor injected inside the oocyte. Put shortly: as §1
For data set [5], the target named is T4, hOAT1 (Homo sapiens, UniProt Q4U2R8).
T4 sequence (Q4U2R8 1-563): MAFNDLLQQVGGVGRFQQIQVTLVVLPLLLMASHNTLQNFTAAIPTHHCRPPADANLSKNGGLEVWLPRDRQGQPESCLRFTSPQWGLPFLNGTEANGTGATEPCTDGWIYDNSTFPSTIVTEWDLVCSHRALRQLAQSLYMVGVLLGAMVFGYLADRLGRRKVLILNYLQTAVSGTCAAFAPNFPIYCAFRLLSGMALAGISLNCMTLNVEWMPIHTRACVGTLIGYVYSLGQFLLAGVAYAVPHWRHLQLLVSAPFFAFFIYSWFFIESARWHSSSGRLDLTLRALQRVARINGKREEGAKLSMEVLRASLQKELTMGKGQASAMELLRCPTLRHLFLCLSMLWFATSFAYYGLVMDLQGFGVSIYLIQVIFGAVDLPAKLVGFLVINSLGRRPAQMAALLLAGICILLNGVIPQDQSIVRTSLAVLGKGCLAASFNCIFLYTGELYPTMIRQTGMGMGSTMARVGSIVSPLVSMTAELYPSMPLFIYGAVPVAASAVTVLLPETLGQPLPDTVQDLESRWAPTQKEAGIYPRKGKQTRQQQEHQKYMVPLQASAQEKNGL
As to the kind of experiment: hOAT1 expressing oocytes, [14C]UA uptake inhibition. Format: cell-based. As to conditions: inhibitor injected inside the oocyte.

Data set [6] concerns the target T5, OATP-1B1 (Homo sapiens, UniProt Q9Y6L6).
T5 sequence (Q9Y6L6 1-691): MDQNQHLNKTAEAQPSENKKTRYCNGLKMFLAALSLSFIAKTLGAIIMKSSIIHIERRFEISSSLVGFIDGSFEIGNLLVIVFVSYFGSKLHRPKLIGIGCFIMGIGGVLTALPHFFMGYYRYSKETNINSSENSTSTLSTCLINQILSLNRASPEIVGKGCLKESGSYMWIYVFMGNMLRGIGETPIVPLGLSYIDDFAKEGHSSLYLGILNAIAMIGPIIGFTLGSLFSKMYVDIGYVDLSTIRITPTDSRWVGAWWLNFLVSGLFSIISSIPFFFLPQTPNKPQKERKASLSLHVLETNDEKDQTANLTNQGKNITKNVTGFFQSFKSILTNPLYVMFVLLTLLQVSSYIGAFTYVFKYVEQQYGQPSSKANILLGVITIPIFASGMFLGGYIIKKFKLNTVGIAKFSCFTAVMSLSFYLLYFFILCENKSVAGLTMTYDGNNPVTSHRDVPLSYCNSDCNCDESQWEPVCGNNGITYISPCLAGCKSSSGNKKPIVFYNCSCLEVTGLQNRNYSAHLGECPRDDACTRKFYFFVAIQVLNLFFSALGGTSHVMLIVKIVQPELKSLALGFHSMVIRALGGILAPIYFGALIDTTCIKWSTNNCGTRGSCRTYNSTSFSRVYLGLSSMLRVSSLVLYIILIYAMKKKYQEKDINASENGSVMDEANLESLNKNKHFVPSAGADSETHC
As to the kind of experiment: OATP-1B1 expressing oocytes, [3H]estrone sulfate uptake inhibition. It counts as cell-based. The following applies: OATP-1B1 IC50, substrate [3H]estrone sulfate, value in nM. Put shortly:
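Xenopus laevis oocytes were defolliculated with collagenase, and stage IV–V oocytes were injected with 25 ng capped cRNA. They were kept 2–3 days at 18 ± 2 °C in ND96, pH 7.4. Uptake ran at room temperature in ND96 with test compound, using [3H]estrone sulfate for OATP1B1 and 2B1 and [3H]estradiol-17β-glucuronide for OATP1B3. Oocytes were washed in ice-cold ND96, solubilised in 5% SDS and counted by scintillation, with control-oocyte uptake subtracted.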

Data set [7] is described as follows: Rat pharmacokinetic study. Format: in vivo. As to conditions: male, Sprague-Dawley, whole blood. Put shortly: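 Adult male Sprague-Dawley rats (286 ± 12 g) were fasted 12–15 hr, n=5 per route. IV dosing was a bolus of about 300 µL over 30 sec into the orbital sinus under isoflurane, from aqueous 10% DMSO solution. Oral dosing was a CMC-formulated capsule, 19.6 mg/kg, followed by 500 µL water. Tail-vein blood was collected into K2EDTA from 0.083 to 24 hr (iv) or 0.5 to 30 hr (oral). Test compound was extracted with internal standard and quantified by LC/MS-MS (ESI−) against blood standard curves; LOQ 1.08 ng/mL.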

Sequence of hOAT10 (Q9Y226 whole entry): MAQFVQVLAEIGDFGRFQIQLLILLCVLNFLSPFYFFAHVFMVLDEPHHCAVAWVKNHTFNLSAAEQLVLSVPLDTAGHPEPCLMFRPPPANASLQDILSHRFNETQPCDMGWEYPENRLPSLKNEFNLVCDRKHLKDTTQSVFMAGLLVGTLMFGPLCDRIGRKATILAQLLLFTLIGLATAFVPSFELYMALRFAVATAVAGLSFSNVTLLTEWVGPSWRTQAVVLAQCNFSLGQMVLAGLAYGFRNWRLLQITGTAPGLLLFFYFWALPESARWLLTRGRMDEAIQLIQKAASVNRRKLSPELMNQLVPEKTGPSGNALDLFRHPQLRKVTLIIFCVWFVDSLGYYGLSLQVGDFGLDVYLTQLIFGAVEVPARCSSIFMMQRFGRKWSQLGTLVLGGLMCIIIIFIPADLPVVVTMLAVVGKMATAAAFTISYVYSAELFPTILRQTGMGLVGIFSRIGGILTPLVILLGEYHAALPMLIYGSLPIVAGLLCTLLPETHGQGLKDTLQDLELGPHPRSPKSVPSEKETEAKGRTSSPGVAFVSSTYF

In the case of `CCCN(CCC)S(=O)(=O)c1ccc(C(=O)O)cc1` [Compound 1, probenecid], the “[14C]UA uptake inhibition via hOAT3, inhibitor inside” value in data set [1] is “profound inhibition”. Besides, the “[14C]UA uptake inhibition via hNPT4, inhibitor outside” value in data set [2] was “dose-dependent inhibition”. Also, the “[14C]UA uptake inhibition via hNPT4, inhibitor inside” value in data set [2] (inhibitor injected inside the oocyte) is recorded as “moderate inhibition”.

On to `CCc1oc2ccccc2c1C(=O)c1cc(Br)c(O)c(Br)c1` [Compound 2, benzbromarone], for which, in data set [3] (0.1 µM benzbromarone, 0.3 µM 6-hydroxy benzbromarone in uptake solution), the “Effect on Vmax for [14C]UA uptake” value is reported as “reduced”. Moreover, the “[14C]UA uptake inhibition via hURAT1, inhibitor inside” value in data set [3] (inhibitor injected inside the oocyte, [14C]UA 10 µM) is recorded as “did not produce a profound inhibition”. Also, in data set [4] (inhibitor in incubation media), the “14C-uric acid transport via hOAT10, inhibitor outside” value was “roughly 50 % of control”. The “[14C]UA uptake inhibition via hOAT10, inhibitor outside” value in data set [4] (inhibitor in uptake solution) is “dose-dependent effect”. For the same compound, the results for the “[14C]UA uptake inhibition via hOAT10, inhibitor inside” value in data set [4] and in data set [4] (listed as benzbromarone) were “did not display this effect” and “did not produce a statistically different uptake as compared to control”, respectively. Moreover, the “[14C]UA uptake inhibition via hOAT1, inhibitor inside” value in data set [5] is “not readily inhibited”. Besides, in data set [1], the “[14C]UA uptake inhibition via hOAT3, inhibitor inside” value is on record as “not readily inhibited”. Further, the “[14C]UA uptake inhibition via hNPT4, inhibitor outside” value in data set [2] is given as “dose-dependent inhibition”.

As for `CCc1oc2cc(F)ccc2c1C(=O)c1cc(Br)c(O)c(Br)c1` [Compound 5, (3,5-dibromo-4-hydroxyphenyl)(2-ethyl-6-fluorobenzofuran-3-yl)methanone], half-maximal inhibition in data set [6] (IC50) was put at 739 nM. Besides, the AUC(0-t) in data set [7] (iv, 0.43 mg/kg) was 2090 ± 119 ng·h/mL. Besides, in data set [7] (iv, 0.43 mg/kg, T1/2, rat, iv orbital sinus dosing 0.43 mg/Kg), the half-life was approximately 3 h. In data set [7] (po, 19.6 mg/kg), the AUC(0-t) worked out at 60600 ± 7900 ng·h/mL, the Cmax was 6460 to 6470 ng/mL and the Tmax was in the range of 2 to 3 h.

The term IC50 denotes the midpoint of a concentration-inhibition curve. Low values mean higher potency, high ones lower potency. The AUC(0-t) is the area under the concentration-time curve up to a stated or last time point. What is called half-life is the time needed for the level to fall by half in the phase considered. Lower therefore signals rapid decline. What is called Cmax is the highest concentration seen after dosing. A word on the Tmax: it is the time at which the peak concentration occurs.
